The values below come from ChEMBL document CHEMBL4152243, “Design, synthesis and biological activities of 2,3-dihydroquinazolin-4(1H)-one derivatives as TRPM2 inhibitors” (Eur J Med Chem, 2018).

Calls of active or inactive are those of the source. No cut-off for these calls is given here.

Format in all cases: cell-based
The target in assay [1] is T1, Transient receptor potential cation channel subfamily M member 2 (Homo sapiens, UniProt O94759). The assay can be described thus: Inhibition of human TRPM2 expressed in HEK293 cells assessed as reduction in H2O2-induced intracellular calcium flux at 30 uM after 30 mins by Fluo3-AM dye based fluorescence imaging assay. A general note: A change in cytosolic calcium serves as a functional read-out for many receptors and channels.

The target in assay [2] is T1, Transient receptor potential cation channel subfamily M member 2. Kind of assay: Inhibition of human TRPM2 expressed in HEK293 cells assessed as reduction in ADPR-induced channel currents at 30 uM treated extracellularly after 60 secs by whole cell patch clamp electrophysiology method relative to control. In outline:
(§1)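 Tetracycline-inducible HEK293 stably expressing human TRPM2 (1 µg/mL tetracycline), whole-cell patch clamp at room temperature. ECS (mM): 145 NaCl, 5.6 KCl, 2 MgCl2, 1.2 CaCl2, 10 HEPES, pH 7.2. ICS contained 500 µM ADPR (pH 7.3). Compound was added to ECS. Held at 0 mV with 500 ms ramps from -100 to 100 mV every 5 s. IC50 came from concentration–response curves; mean ± SEM from at least five cells.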
On the technique in general: In patch-clamp work, channel activity is measured electrically.

Assay [3] has the same target. The assay can be described thus: Inhibition of human TRPM2 expressed in HEK293 cells assessed as reduction in ADPR-induced channel currents treated extracellularly after 60 secs by whole cell patch clamp electrophysiology method. In outline:
as §1

The target is the same in assay [4]. Kind of assay: Inhibition of human TRPM2 expressed in HEK293 cells assessed as reduction in ADPR-induced channel currents at 3 uM treated extracellularly after 60 secs by whole cell patch clamp electrophysiology method relative to control. In outline:
as §1

Assay [5] addresses T2, Transient receptor potential cation channel subfamily M member 8 (Homo sapiens, UniProt Q7Z2W7). The assay can be described thus: Inhibition of human TRPM8 expressed in HEK293 cells assessed as reduction in menthol-induced channel currents at 30 uM treated extracellularly after 60 secs by whole cell patch clamp electrophysiology method relative to control. In outline: (§2)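 HEK293 were transiently transfected with human TRPM8 (pcDNA4/TO) plus GFP using Lipofectamine 2000 and recorded 24–48 h later by whole-cell patch clamp. TRPM8 was activated by 1 mM menthol in ECS. Compound at 30 µM was placed in ECS or ICS, with 0.1 mM 2-APB as reference inhibitor. Mean peak currents reported as mean ± SEM, n = 5.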
Target sequence in this assay (Q7Z2W7 whole entry, looked up): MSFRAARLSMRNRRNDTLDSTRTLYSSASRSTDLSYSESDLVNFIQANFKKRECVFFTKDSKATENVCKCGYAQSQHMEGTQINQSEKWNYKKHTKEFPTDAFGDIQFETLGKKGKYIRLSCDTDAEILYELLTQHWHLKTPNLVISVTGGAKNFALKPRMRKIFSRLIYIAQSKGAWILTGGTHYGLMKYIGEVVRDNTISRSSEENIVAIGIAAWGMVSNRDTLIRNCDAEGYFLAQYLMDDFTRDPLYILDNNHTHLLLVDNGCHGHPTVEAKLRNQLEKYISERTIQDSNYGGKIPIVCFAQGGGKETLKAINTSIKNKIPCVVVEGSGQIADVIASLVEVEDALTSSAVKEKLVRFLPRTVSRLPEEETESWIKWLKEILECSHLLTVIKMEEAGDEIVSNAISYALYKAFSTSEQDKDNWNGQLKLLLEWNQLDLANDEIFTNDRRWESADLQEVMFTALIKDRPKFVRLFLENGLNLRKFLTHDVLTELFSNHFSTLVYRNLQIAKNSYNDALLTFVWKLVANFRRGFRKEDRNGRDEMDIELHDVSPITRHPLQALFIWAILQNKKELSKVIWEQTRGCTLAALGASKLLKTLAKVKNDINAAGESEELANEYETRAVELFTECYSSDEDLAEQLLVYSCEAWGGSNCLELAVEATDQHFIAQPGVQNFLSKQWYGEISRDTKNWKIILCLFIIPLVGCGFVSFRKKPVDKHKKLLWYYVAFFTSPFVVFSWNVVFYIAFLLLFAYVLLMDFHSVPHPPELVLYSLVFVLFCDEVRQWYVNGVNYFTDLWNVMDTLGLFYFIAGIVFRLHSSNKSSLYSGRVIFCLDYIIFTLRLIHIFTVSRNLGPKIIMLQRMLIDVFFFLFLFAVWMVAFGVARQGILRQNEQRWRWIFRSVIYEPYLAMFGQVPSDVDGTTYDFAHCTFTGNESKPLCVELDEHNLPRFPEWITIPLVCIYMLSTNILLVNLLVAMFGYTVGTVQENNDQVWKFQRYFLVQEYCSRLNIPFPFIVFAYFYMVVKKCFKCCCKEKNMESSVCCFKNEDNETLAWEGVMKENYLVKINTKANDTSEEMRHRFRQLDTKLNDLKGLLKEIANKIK

Assay [6] concerns the target T2, Transient receptor potential cation channel subfamily M member 8. Kind of assay: Inhibition of human TRPM8 expressed in HEK293 cells assessed as reduction in menthol-induced channel currents at 30 uM treated intracellularly via pipette after 60 secs by whole cell patch clamp electrophysiology method. Put shortly:
as §2
Target sequence in this assay (Q7Z2W7 whole entry, looked up): as above

Assay [7] relates to Transient receptor potential cation channel subfamily M member 2 (Homo sapiens), O94759 [H995A]. Kind of assay: Inhibition of human TRPM2 H995A mutant expressed in HEK293 cells assessed as reduction in ADPR-induced channel currents at 30 uM treated extracellularly after 50 to 200 secs by whole cell patch clamp electrophysiology method.
The subject of assay [8] is Transient receptor potential cation channel subfamily M member 2 (Homo sapiens), O94759 [D964A]. The assay can be described thus: Inhibition of human TRPM2 D964A mutant expressed in HEK293 cells assessed as reduction in ADPR-induced channel currents at 30 uM treated extracellularly after 50 to 200 secs by whole cell patch clamp electrophysiology method relative to control.

The target in assay [9] is T2, Transient receptor potential cation channel subfamily M member 8. Kind of assay: Inhibition of human TRPM8 expressed in HEK293 cells assessed as reduction in H2O2-induced intracellular calcium flux after 30 mins by Fluo4-AM dye based fluorescence assay.
Target sequence in this assay (Q7Z2W7 whole entry): as the sequence (Q7Z2W7 whole entry, looked up) above
Assay [10] has as its target T1, Transient receptor potential cation channel subfamily M member 2. Kind of assay: Inhibition of human TRPM2 expressed in HEK293 cells assessed as reduction in ADPR-induced channel currents at 30 to 1000 uM treated intracellularly after 60 secs by whole cell patch clamp electrophysiology method. In outline: (§3)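 Human TRPM2 in tetracycline-inducible HEK293, recorded by whole-cell patch clamp at room temperature. Compound at 30 µM or 1 mM was added to the pipette ICS together with 500 µM ADPR; the ICS (mM) was 147 NaCl, 1 EGTA, 1 MgCl2, 24 HEPES, pH 7.3. Ramps ran from -100 to 100 mV every 5 s from a 0 mV hold, with leak subtraction from the first three ramps.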

The target is the same in assay [11]. Kind of assay: Inhibition of human TRPM2 expressed in HEK293 cells assessed as reduction in ADPR-induced channel currents at 30 to 1000 uM treated simultaneously after 60 secs by whole cell patch clamp electrophysiology method. In outline:
as §3

Sequence of Transient receptor potential cation channel subfamily M member 2 (Homo sapiens), O94759 [H995A] (O94759 whole entry H995A): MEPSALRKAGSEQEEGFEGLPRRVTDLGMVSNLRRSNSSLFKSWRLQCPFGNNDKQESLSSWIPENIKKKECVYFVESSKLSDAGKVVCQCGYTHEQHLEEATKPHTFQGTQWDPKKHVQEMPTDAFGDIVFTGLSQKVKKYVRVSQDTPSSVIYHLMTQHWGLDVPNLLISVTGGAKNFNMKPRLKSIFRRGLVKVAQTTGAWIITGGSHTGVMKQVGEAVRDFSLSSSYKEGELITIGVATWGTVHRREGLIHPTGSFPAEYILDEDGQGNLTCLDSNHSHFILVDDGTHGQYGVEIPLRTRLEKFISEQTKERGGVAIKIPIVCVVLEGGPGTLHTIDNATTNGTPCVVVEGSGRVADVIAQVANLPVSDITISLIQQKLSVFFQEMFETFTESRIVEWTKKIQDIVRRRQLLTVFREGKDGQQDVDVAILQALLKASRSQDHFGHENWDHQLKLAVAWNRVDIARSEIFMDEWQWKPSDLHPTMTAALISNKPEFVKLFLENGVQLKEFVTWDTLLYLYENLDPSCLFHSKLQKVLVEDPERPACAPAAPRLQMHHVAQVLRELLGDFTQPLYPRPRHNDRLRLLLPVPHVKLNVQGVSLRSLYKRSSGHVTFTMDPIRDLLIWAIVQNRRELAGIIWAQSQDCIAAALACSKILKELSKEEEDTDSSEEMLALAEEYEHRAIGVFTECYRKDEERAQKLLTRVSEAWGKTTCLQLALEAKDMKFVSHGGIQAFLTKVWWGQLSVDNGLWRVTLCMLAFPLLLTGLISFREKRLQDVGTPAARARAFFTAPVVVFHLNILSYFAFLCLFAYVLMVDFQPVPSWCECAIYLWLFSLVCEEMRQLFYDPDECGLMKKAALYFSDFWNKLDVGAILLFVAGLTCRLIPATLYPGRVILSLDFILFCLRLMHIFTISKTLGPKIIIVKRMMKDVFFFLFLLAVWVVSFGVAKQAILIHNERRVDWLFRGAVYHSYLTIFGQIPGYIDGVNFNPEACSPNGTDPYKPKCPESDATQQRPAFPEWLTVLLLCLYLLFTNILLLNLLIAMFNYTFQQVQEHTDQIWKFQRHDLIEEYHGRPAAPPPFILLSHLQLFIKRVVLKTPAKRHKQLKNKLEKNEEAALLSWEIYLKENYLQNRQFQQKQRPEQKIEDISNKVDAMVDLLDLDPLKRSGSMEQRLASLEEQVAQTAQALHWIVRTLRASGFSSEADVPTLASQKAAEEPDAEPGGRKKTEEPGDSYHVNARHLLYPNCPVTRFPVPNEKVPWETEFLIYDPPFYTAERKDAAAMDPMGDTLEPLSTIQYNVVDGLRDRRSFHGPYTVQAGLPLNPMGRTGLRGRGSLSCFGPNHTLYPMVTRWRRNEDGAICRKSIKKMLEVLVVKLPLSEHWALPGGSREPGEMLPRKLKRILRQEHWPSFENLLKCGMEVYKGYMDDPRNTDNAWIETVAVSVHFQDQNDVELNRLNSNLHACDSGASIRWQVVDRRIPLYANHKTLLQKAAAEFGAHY
T1 sequence (O94759 whole entry): as the sequence (O94759 whole entry H995A) above, with A995H counted along it
Sequence of Transient receptor potential cation channel subfamily M member 2 (Homo sapiens), O94759 [D964A] (O94759 whole entry D964A): as the sequence (O94759 whole entry H995A) above, with D964A, A995H counted along it

For orientation: inhibition means the drop in the measured response relative to a control, in per cent. Regarding `Cc1cc(I)cc2c1NC(c1c[nH]nc1-c1ccccc1)NC2=O` (stereo not given), the inhibition result in assay [1] is “Active”.

As for `O=C1NC(c2c[nH]nc2-c2ccccc2)Nc2c(Br)cc(F)cc21` (stereo not given), the inhibition entry in assay [1] was “Active”.

For `O=C1NC(c2c[nH]nc2-c2ccccc2)Nc2ccc(F)cc21` (stereo not given), the inhibition in [2] was 34.8%.

As a reminder, the IC50 is the concentration that inhibits the measured activity by half. For `Cc1cc(Cl)cc2c1NC(c1c[nH]nc1-c1ccccc1)NC2=O` (stereo not given), the inhibition in assay [2] turned out to be 90.2%; in assay [4] it was 46.4%; in assay [5], 27%. Also, the IC50 in assay [3] is 5.1 µM. In addition, the inhibition entry in [6] is “Active”.

`O=C1NC(c2c[nH]nc2-c2ccc([N+](=O)[O-])cc2)Nc2c(I)cc(Cl)cc21` (stereo not given): the inhibition in assay [4] was found to be 34.9%.

Regarding `Cc1cc(C)c2c(c1)C(=O)NC(c1c[nH]nc1-c1ccccc1)N2` (stereo not given), the inhibition in assay [2] stood at 60.5%.

As to `Cc1cc(F)cc2c1NC(c1c[nH]nc1-c1ccccc1)NC2=O` (stereo not given), in [2], the inhibition is 42.7%.

With `Cc1cc(Cl)cc2c(=O)[nH]c(-c3c[nH]nc3-c3ccccc3)nc12`, the inhibition entry in assay [1] was “Active”.

On to `Cc1cc(Br)c2c(c1)C(=O)NC(c1c[nH]nc1-c1ccccc1)N2` (stereo not given), for which the inhibition entry in [1] was “Active”.

For the compound `Cc1cc(Cl)cc2c1NC(c1cn[nH]c1)NC2=O` (stereo not given), in [2], the inhibition was determined as 16.9%.

With `Cc1cc(Cl)cc2c1NC(c1c[nH]nc1-c1ccc(Cl)cc1)NC2=O` (stereo not given), in assay [2], the inhibition amounted to 10.3%.

Turning to `Cc1cc(Br)cc2c1NC(c1c[nH]nc1-c1cccc3ccccc13)NC2=O` (stereo not given), the IC50 in [3] was found to be 3.7 µM. The inhibition entry in assay [7], in assay [5] and in assay [6] was “inactive” throughout. In addition, the inhibition in assay [4] came out at 48.7%.

As to `O=c1[nH]c(-c2c[nH]nc2-c2ccccc2)nc2ccc(Cl)cc12`, in assay [1], the inhibition entry is “Active”.

On to `Nc1ncnc2c1ncn2[C@@H]1O[C@H](COP(=O)(O)O)[C@@H](O)[C@H]1O`, for which, in assay [3], the inhibition entry was “Dose-dependent effect”. Besides, in assay [7], the inhibition result is “inactive”. Further, the inhibition result in [8] is “Active”.

Consider `O=C1NC(c2c[nH]nc2-c2ccccc2)Nc2cc(Br)ccc21` (stereo not given), for which, in assay [1], the inhibition entry was “Active”.

`O=C1NC(c2c[nH]nc2-c2ccccc2)Nc2c1cccc2[N+](=O)[O-]` (stereo not given): in [1], the inhibition result was “Active”.

`Cc1cccc2c(=O)[nH]c(-c3c[nH]nc3-c3ccccc3)nc12`: in [2], the inhibition is 21.2%.

On to `O=C1NC(c2c[nH]nc2-c2ccccc2)Nc2cccc(Cl)c21` (stereo not given), for which the inhibition result in assay [1] was “Active”.

In the case of `O=c1[nH]c(SCc2ccncc2)nc2ccccc12`, the inhibition result in [1] is “Active”.

As to `Cc1cc(Br)cc2c1NC(c1c[nH]nc1-c1ccc([N+](=O)[O-])cc1)NC2=O` (stereo not given), in assay [4], the inhibition is 42.1%.

With `O=C1NC(c2c[nH]nc2-c2ccccc2)Nc2c(I)cc(Cl)cc21` (stereo not given), the inhibition in assay [2] was 89.4%; in assay [4] it was 39.6%.

As for `Cc1cc(Br)cc2c1NC(c1c[nH]nc1-c1ccccc1)NC2=O` (stereo not given), the inhibition is 92.8% in assay [2], 50.1% in assay [4] and 19% in [5]. Moreover, the IC50 in assay [3] was 4.6 µM. Also, the inhibition entry in assay [6] is “Active”.

In the case of `O=C1NC(c2c[nH]nc2-c2ccc(Cl)cc2)Nc2ccccc21` (stereo not given), the inhibition result in [1] is “Active”.

Consider `Cc1cc(C)c2nc(-c3c[nH]nc3-c3ccccc3)[nH]c(=O)c2c1`, for which the inhibition result in assay [1] is “Active”.

As to `COc1cc(Br)cc2c1NC(c1c[nH]nc1-c1ccccc1)NC2=O` (stereo not given), the inhibition in [2] is 50.4%.

`O=C1NC(c2c[nH]nc2-c2ccccc2)Nc2c(Br)cc(Br)cc21` (stereo not given): the inhibition entry in assay [1] was “Active”.

Take `O=c1[nH]c(-c2c[nH]nc2-c2ccccc2)nc2ccccc12`: the inhibition in assay [2] was found to be 28.7%.

As to `CCCCCc1ccc(/C=C/C(=O)Nc2ccccc2C(=O)O)cc1`, the inhibition in [2] was 89.1%; in assay [4], 75.9%. The IC50 amounted to 0.32 µM in assay [3] and 3.9 µM in [9].

On to `O=c1[nH]c(-c2c[nH]nc2-c2ccccc2)nc2ncccc12`, for which the inhibition entry in assay [1] was “Active”.

With `O=C1NC(c2c[nH]nc2-c2ccccc2)Nc2ccccc21` (stereo not given), in [1], the inhibition entry was “Active”. The inhibition result in assay [10] and in [11] was “inactive” each time. For the same compound, the inhibition in assay [2] is 55 to 68.1%; in [7], 4%; in assay [8], 40 to 50%.

In the case of `O=C1NC(c2c[nH]nc2-c2ccccc2)Nc2c(Cl)cc(Cl)cc21` (stereo not given), the inhibition entry in assay [1] is “Active”.

Take `Cc1cc(Cl)cc2c1NC(c1c[nH]nc1-c1cccc3ccccc13)NC2=O` (stereo not given): the results for the inhibition in assay [2] and in assay [4] were 90.2% and 50.9%, respectively. Besides, in assay [3], the IC50 is 4 µM. Further, the inhibition entry in assay [5] and in [6] was “inactive” each time.

For the compound `Cc1cc(Cl)cc2c1NC(c1c[nH]nc1-c1ccc([N+](=O)[O-])cc1)NC2=O` (stereo not given), the inhibition turned out to be 90.4% in assay [2] and 43.4% in assay [4].

For `Cc1cc(Cl)cc2c1NC(c1c[nH]nc1-c1ccc(Br)cc1)NC2=O` (stereo not given), in assay [2], the inhibition was determined as 51%.

For `O=C1NC(c2c[nH]nc2-c2ccccc2)Nc2c(F)cc(F)cc21` (stereo not given), the inhibition in assay [2] is 37.2%.

For `Cc1cccc2c1C(=O)NC(c1c[nH]nc1-c1ccccc1)N2` (stereo not given), the inhibition entry in assay [1] was “Active”.

With `Cc1cc(Cl)cc2c1N[C@@H](c1c[nH]nc1-c1ccccc1)NC2=O`, the inhibition result in assay [2] is “Active”.

For `Cc1cc(Cl)cc2c1N[C@H](c1c[nH]nc1-c1ccccc1)NC2=O`, in assay [2], the inhibition entry was “Active”.

In the case of `O=C1NC(c2c[nH]nc2-c2ccccc2)Nc2c(Br)cccc21` (stereo not given), in [1], the inhibition entry is “Active”.

On to `O=C1NC(c2c[nH]nc2-c2cccc3ccccc23)Nc2c(I)cc(Cl)cc21` (stereo not given), for which the inhibition in assay [4] was found to be 19.9%.

On to `O=C1NC(c2cc(-c3ccccc3)c[nH]2)Nc2ccccc21` (stereo not given), for which the inhibition entry in assay [1] was “Active”.

In the case of `O=C1NC(c2cncn2Cc2ccc(Cl)cc2)Nc2ccccc21` (stereo not given), in [1], the inhibition result is “Active”.

On to `Cc1cc(Cl)cc2c1NC(c1c[nH]nc1-c1ccccc1Br)NC2=O` (stereo not given), for which the inhibition in [2] amounted to 17.9%.

As for `Cc1cccc2c1NC(c1c[nH]nc1-c1ccccc1)NC2=O` (stereo not given), the inhibition in assay [2] was found to be 39.2%.

As for `O=C1NC(c2c[nH]nc2-c2ccccc2)Nc2c(I)cc(I)cc21` (stereo not given), the inhibition entry in assay [1] is “Active”.

Turning to `O=C1NC(c2c[nH]nc2-c2ccccc2)Nc2ccc(Cl)cc21` (stereo not given), the inhibition in assay [2] turned out to be 27.9%.

For `Cc1cc(Cl)cc2c1NC(c1c[nH]nc1-c1ccc(-c3ccccc3)cc1)NC2=O` (stereo not given), the inhibition in [2] stood at 17%.
